ChEMBL document CHEMBL1121744, “Synthesis and antihypertensive activity of a series of 8-substituted 1-oxa-3,8-diazaspiro[4.5]decan-2-ones” (J Med Chem, 1981)
Several values for one entry are separate records, joined by “and”; a condition that tells them apart may be missing. Identical values can stand only once. Activity calls are given as the source filed them. The calls are words filed in the database; no cut-off is given here.

What was measured:
[1] = Distribution coefficient between 1-Octanol and phosphate buffer at pH7.4; type: physicochemical; conditions: 1-octanol/phosphate buffer, pH 7.4
Outline: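 Octanol/buffer distribution measured at pH 7.4 in phosphate with sodium chloride. Either HPLC (0.004 M) or shake flask.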

Rattus norvegicus [2] = test: Antihypertensive activity as percentage fall in systolic blood pressure in spontaneously hypertensive rats after a period of 3 h for a dose of 50 mg/kg; type: functional, organism-based; design: dose 50 mg/kg; conditions: Artery
Outline: (§1)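 Male Okamoto-Aoki SHR, trained, in groups of four matched for mean systolic pressure; one group per run received water vehicle. Oral dosing in water (0.1 mL per 10 g) on two consecutive mornings. After the day-2 dose, rats were restrained at 30.0 ± 1.0 °C. Systolic pressure was read by tail cuff (inflated to 300 mmHg, first pulse) at 1–4 h. % fall is versus the untreated control group, by 1-tail t test (p ≤ 0.05).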

Rattus norvegicus [3] = test: Antihypertensive activity as percentage fall in systolic blood pressure in spontaneously hypertensive rats after a period of 1 hr for a dose of 50 mg/kg po; NS=Not significant; type: functional, organism-based; design: dose 50 mg/kg; conditions: Artery
Outline: (§2)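 Male Okamoto-Aoki SHR, trained, in groups of four matched for systolic pressure, with a concurrent vehicle control group. Oral dosing on two consecutive mornings, in water as solution or suspension at 0.1 mL/10 g. On day 2 rats were restrained at 30.0 ± 1.0 °C. Tail-cuff systolic pressure, four traces per rat, read at each hour. Per cent fall versus control; 1-tail t test, p ≤ 0.05.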

Rattus norvegicus [4] = test: Antihypertensive activity as percentage fall in systolic blood pressure in spontaneously hypertensive rats after a period of 2 hr for a dose of 50 mg/kg; type: functional, organism-based; design: dose 50 mg/kg; conditions: Artery; outline: as §1
Rattus norvegicus [5] = test: Antihypertensive activity as percentage fall in systolic blood pressure in spontaneously hypertensive rats after a period of 4 hr for a dose of 50 mg/kg; type: functional, organism-based; design: dose 50 mg/kg; conditions: Artery; outline: as §1
Rattus norvegicus [6] = test: The antihypertensive activity as percentage fall in systolic blood pressure in spontaneously hypertensive rats after a period of 1 hr for a dose of 25 mg/kg po; type: functional, Artery; outline: as §1
Rattus norvegicus [7] = test: The antihypertensive activity as percentage fall in systolic blood pressure in spontaneously hypertensive rats after a period of 2 hr for a dose of 25 mg/kg po; NS=Not significant; type: functional, organism-based; design: dose 25 mg/kg; conditions: Artery; outline: as §1
Rattus norvegicus [8] = test: The antihypertensive activity as percentage fall in systolic blood pressure in spontaneously hypertensive rats after a period of 3 hr for a dose of 25 mg/kg po; NS=Not significant; type: functional, organism-based; design: dose 25 mg/kg; conditions: Artery; outline: as §1
Rattus norvegicus [9] = test: The antihypertensive activity as percentage fall in systolic blood pressure in spontaneously hypertensive rats after a period of 4 hr for a dose of 25 mg/kg po; NS=Not significant; type: functional, organism-based; design: dose 25 mg/kg; conditions: Artery; outline: as §1
Rattus norvegicus [10] = test: Antihypertensive activity as percentage fall in systolic blood pressure in spontaneously hypertensive rats after a period of 1 hr for a dose of 50 mg/kg; type: functional, Artery; outline: as §1
Rattus norvegicus [11] = test: Percentage fall in systolic blood pressure in spontaneously hypertensive rats after 2 hr following 50 mg/kg p.o.; type: functional, Artery; conditions: route oral, 50 mg/kg; outline: as §1
Rattus norvegicus [12] = test: Percentage fall in systolic blood pressure in spontaneously hypertensive rats after 3 h following 50 mg/kg p.o.; type: functional, Artery; conditions: route oral; outline: as §1
Rattus norvegicus [13] = test: Antihypertensive activity as percentage fall in systolic blood pressure in spontaneously hypertensive rats after a period of 3 hr for a dose of 50 mg/kg po; NS=Not significant; type: functional, organism-based; design: dose 50 mg/kg; conditions: Artery; outline: as §2
Rattus norvegicus [14] = test: Antihypertensive activity as percentage fall in systolic blood pressure in spontaneously hypertensive rats after a period of 4 hr for a dose of 50 mg/kg po; NS=Not significant; type: functional, organism-based; design: dose 50 mg/kg; conditions: Artery; outline: as §2
Rattus norvegicus [15] = test: Antihypertensive activity as percentage fall in systolic blood pressure in spontaneously hypertensive rats after a period of 2 hr for a dose of 50 mg/kg po; NS=Not significant; type: functional, organism-based; design: dose 50 mg/kg; conditions: Artery; outline: as §2
Rattus norvegicus [16] = test: The antihypertensive activity as percentage fall in systolic blood pressure in spontaneously hypertensive rats after a period of 1 hr for a dose of 50 mg/kg po
Rattus norvegicus [17] = test: The antihypertensive activity as percentage fall in systolic blood pressure in spontaneously hypertensive rats after a period of 3 hr for a dose of 50 mg/kg po
Rattus norvegicus [18] = test: The antihypertensive activity as percentage fall in systolic blood pressure in spontaneously hypertensive rats after a period of 4 hr for a dose of 50 mg/kg po
Rattus norvegicus [19] = test: The antihypertensive activity as percentage fall in systolic blood pressure in spontaneously hypertensive rats after a period of 2 hr for a dose of 50 mg/kg po
Rattus norvegicus [20] = test: The antihypertensive activity as percentage fall in systolic blood pressure in spontaneously hypertensive rats after a period of 3 hr for a dose of 75 mg/kg po; NS=Not significant; type: functional, organism-based; design: dose 75 mg/kg; conditions: Artery; outline: as §2
Rattus norvegicus [21] = test: The antihypertensive activity as percentage fall in systolic blood pressure in spontaneously hypertensive rats after a period of 4 hr for a dose of 75 mg/kg po; NS=Not significant; type: functional, organism-based; design: dose 75 mg/kg; conditions: Artery; outline: as §2

CCN1CC2(CCN(CCc3c[nH]c4ccccc34)CC2)OC1=O
logD [1]: 1.92 | Decrease in blood pressure (Rattus norvegicus [2]): Not significant | Decrease in blood pressure (Rattus norvegicus [3]): inactive | Decrease in blood pressure (Rattus norvegicus [4]): Not significant | Decrease in blood pressure (Rattus norvegicus [5]): Not significant

CC(C)N1CC2(CCN(CC(O)C3COc4ccccc4O3)CC2)OC1=O (configuration not stated)
logD [1]: 2.05 | Decrease in blood pressure (Rattus norvegicus [6]): 14% | Decrease in blood pressure (Rattus norvegicus [7]): inactive | Decrease in blood pressure (Rattus norvegicus [8]): inactive | Decrease in blood pressure (Rattus norvegicus [9]): inactive | Decrease in blood pressure (Rattus norvegicus [10]): 26% | Decrease in blood pressure (Rattus norvegicus [11]): 20% and 16% | Decrease in blood pressure (Rattus norvegicus [12]): 16%

CN1CC2(CCN(CCc3c[nH]c4ccccc34)CC2)OC1=O
logD [1]: 1.73 | Decrease in blood pressure (Rattus norvegicus [13]): inactive | Decrease in blood pressure (Rattus norvegicus [14]): inactive | Decrease in blood pressure (Rattus norvegicus [3]): inactive | Decrease in blood pressure (Rattus norvegicus [15]): inactive | Decrease in blood pressure (Rattus norvegicus [16]): 23% | Decrease in blood pressure (Rattus norvegicus [17]): 8% | Decrease in blood pressure (Rattus norvegicus [18]): 9% | Decrease in blood pressure (Rattus norvegicus [19]): 18%

CC(C)N1CC2(CCN(CCc3c[nH]c4ccccc34)CC2)OC1=O
logD [1]: 2.4 | Decrease in blood pressure (Rattus norvegicus [20]): inactive | Decrease in blood pressure (Rattus norvegicus [21]): inactive | Decrease in blood pressure (Rattus norvegicus [16]): 22% | Decrease in blood pressure (Rattus norvegicus [19]): 9%
